Our source for the IC50 values is ChEMBL document CHEMBL1152425, “Systematic syntheses of influenza neuraminidase inhibitors: a series of carbosilane dendrimers uniformly functionalized with thioglycoside-type sialic acid moieties” (Bioorg Med Chem, 2009).

The target in one test is Neuraminidase (Influenza A virus, UniProt B4URF0). Put plainly: Inhibition of human Influenza A virus A/PR/8/34(H1N1) sialidase by fluorescence spectrophotometry. Details: species or system Influenza A virus (A/Puerto Rico/8/1934(H1N1)). In outline:
(§1)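 Influenza A virus suspension in saline (HAU = 26) as sialidase source; mixed with glycodendrimer and 4-MU-Neu5Ac (0.4 mM final) in 20 mM acetate buffer pH 5.2; 37 °C, 30 min; stopped with 100 mM carbonate buffer pH 10.7; released 4-MU fluorescence ex 355/em 460 nm. IC50 read graphically from % inhibition vs concentration, in mM per monomeric sugar unit.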

Test [1] addresses Neuraminidase (Influenza A virus (A/Memphis/1/1971(H3N2)), UniProt P03471). The experiment in a line: Inhibition of human influenza A/Memphis/1/71(H3N2) sialidase by fluorescence spectrophotometry. Put shortly:
as §1

The term IC50 denotes the concentration that inhibits the measured activity by half.

SMILES strings stand for the structures.

Neuraminidase, sequence (B4URF0 whole entry): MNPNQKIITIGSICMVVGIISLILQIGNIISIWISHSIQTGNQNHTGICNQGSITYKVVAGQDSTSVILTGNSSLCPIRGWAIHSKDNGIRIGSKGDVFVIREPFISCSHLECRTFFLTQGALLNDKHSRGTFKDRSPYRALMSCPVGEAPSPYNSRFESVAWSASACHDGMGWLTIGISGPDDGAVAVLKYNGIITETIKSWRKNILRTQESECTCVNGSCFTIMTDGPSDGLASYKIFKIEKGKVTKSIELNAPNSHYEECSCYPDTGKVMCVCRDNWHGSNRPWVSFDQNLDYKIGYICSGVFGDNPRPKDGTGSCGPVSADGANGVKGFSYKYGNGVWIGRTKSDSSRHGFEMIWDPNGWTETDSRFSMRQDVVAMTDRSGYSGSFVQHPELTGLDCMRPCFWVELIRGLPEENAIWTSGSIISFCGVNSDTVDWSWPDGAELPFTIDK
Neuraminidase (Influenza A virus (A/Memphis/1/1971(H3N2)), UniProt P03471), sequence (P03471 whole entry): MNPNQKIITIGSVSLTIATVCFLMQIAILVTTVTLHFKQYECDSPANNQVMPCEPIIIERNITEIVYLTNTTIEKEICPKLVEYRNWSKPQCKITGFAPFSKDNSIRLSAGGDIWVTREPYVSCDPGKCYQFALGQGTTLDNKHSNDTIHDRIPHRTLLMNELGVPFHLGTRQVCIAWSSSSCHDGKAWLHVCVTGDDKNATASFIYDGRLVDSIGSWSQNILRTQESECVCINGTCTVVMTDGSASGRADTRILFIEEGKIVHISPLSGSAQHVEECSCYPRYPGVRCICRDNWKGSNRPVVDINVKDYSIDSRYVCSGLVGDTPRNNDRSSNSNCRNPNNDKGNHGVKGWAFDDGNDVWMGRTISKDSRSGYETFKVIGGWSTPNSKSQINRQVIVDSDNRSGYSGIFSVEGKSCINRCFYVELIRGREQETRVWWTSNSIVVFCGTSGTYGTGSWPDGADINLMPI

Consider `CC(=O)N[C@H]1[C@H]([C@H](O)[C@H](O)CO)O[C@@](SCCCCCSCCCOCCC[Si](CCCOCCCSCCCCCS[C@]2(C(=O)O)C[C@H](O)[C@@H](NC(C)=O)[C@H]([C@H](O)[C@H](O)CO)O2)(CCCOCCCSCCCCCS[C@]2(C(=O)O)C[C@H](O)[C@@H](NC(C)=O)[C@H]([C@H](O)[C@H](O)CO)O2)CCCOCCCSCCCCCS[C@]2(C(=O)O)C[C@H](O)[C@@H](NC(C)=O)[C@H]([C@H](O)[C@H](O)CO)O2)(C(=O)O)C[C@@H]1O`, for which the 50% inhibitory concentration (IC50) (on Neuraminidase; in test [1]) was 5 mM throughout.
In the case of `CC(=O)N[C@H]1[C@H]([C@H](O)[C@H](O)CO)O[C@@](SCCCCCSCCCCCC(=O)NCCC[Si](CCCNC(=O)CCCCCSCCCCCS[C@]2(C(=O)O)C[C@H](O)[C@@H](NC(C)=O)[C@H]([C@H](O)[C@H](O)CO)O2)(CCCNC(=O)CCCCCSCCCCCS[C@]2(C(=O)O)C[C@H](O)[C@@H](NC(C)=O)[C@H]([C@H](O)[C@H](O)CO)O2)c2ccccc2)(C(=O)O)C[C@@H]1O`, the IC50 at Neuraminidase was found to be 2.7 mM; in test [1], 7.1 mM.
Taken in the same sequence, the figures for `CC(=O)N[C@H]1[C@H]([C@H](O)[C@H](O)CO)O[C@@](SCCCCCSCCCOCCC[Si](CCCOCCCSCCCCCS[C@]2(C(=O)O)C[C@H](O)[C@@H](NC(C)=O)[C@H]([C@H](O)[C@H](O)CO)O2)(CCCOCCCSCCCCCS[C@]2(C(=O)O)C[C@H](O)[C@@H](NC(C)=O)[C@H]([C@H](O)[C@H](O)CO)O2)CCC[Si](C)(C)CCC[Si](CCCOCCCSCCCCCS[C@]2(C(=O)O)C[C@H](O)[C@@H](NC(C)=O)[C@H]([C@H](O)[C@H](O)CO)O2)(CCCOCCCSCCCCCS[C@]2(C(=O)O)C[C@H](O)[C@@H](NC(C)=O)[C@H]([C@H](O)[C@H](O)CO)O2)CCCOCCCSCCCCCS[C@]2(C(=O)O)C[C@H](O)[C@@H](NC(C)=O)[C@H]([C@H](O)[C@H](O)CO)O2)(C(=O)O)C[C@@H]1O` were 5 mM and 1.25 mM.
`CC(=O)N[C@H]1[C@H]([C@H](O)[C@H](O)CO)O[C@@](SCCCCCSCCCCCC(=O)NCCC[Si](CCCNC(=O)CCCCCSCCCCCS[C@]2(C(=O)O)C[C@H](O)[C@@H](NC(C)=O)[C@H]([C@H](O)[C@H](O)CO)O2)(CCCNC(=O)CCCCCSCCCCCS[C@]2(C(=O)O)C[C@H](O)[C@@H](NC(C)=O)[C@H]([C@H](O)[C@H](O)CO)O2)CCC[Si](CCC[Si](CCCNC(=O)CCCCCSCCCCCS[C@]2(C(=O)O)C[C@H](O)[C@@H](NC(C)=O)[C@H]([C@H](O)[C@H](O)CO)O2)(CCCNC(=O)CCCCCSCCCCCS[C@]2(C(=O)O)C[C@H](O)[C@@H](NC(C)=O)[C@H]([C@H](O)[C@H](O)CO)O2)CCCNC(=O)CCCCCSCCCCCS[C@]2(C(=O)O)C[C@H](O)[C@@H](NC(C)=O)[C@H]([C@H](O)[C@H](O)CO)O2)(CCC[Si](CCCNC(=O)CCCCCSCCCCCS[C@]2(C(=O)O)C[C@H](O)[C@@H](NC(C)=O)[C@H]([C@H](O)[C@H](O)CO)O2)(CCCNC(=O)CCCCCSCCCCCS[C@]2(C(=O)O)C[C@H](O)[C@@H](NC(C)=O)[C@H]([C@H](O)[C@H](O)CO)O2)CCCNC(=O)CCCCCSCCCCCS[C@]2(C(=O)O)C[C@H](O)[C@@H](NC(C)=O)[C@H]([C@H](O)[C@H](O)CO)O2)CCC[Si](CCCNC(=O)CCCCCSCCCCCS[C@]2(C(=O)O)C[C@H](O)[C@@H](NC(C)=O)[C@H]([C@H](O)[C@H](O)CO)O2)(CCCNC(=O)CCCCCSCCCCCS[C@]2(C(=O)O)C[C@H](O)[C@@H](NC(C)=O)[C@H]([C@H](O)[C@H](O)CO)O2)CCCNC(=O)CCCCCSCCCCCS[C@]2(C(=O)O)C[C@H](O)[C@@H](NC(C)=O)[C@H]([C@H](O)[C@H](O)CO)O2)(C(=O)O)C[C@@H]1O` yielded an IC50 at Neuraminidase of 7.2 mM.
Regarding `CC(=O)N[C@H]1[C@H]([C@H](O)[C@H](O)CO)O[C@@](SCCCCCSCCCOCCC[Si](CCCOCCCSCCCCCS[C@]2(C(=O)O)C[C@H](O)[C@@H](NC(C)=O)[C@H]([C@H](O)[C@H](O)CO)O2)(CCCOCCCSCCCCCS[C@]2(C(=O)O)C[C@H](O)[C@@H](NC(C)=O)[C@H]([C@H](O)[C@H](O)CO)O2)c2ccccc2)(C(=O)O)C[C@@H]1O`, the IC50 (at Neuraminidase; in test [1]) was 5 mM in each case.
Consider `CC(=O)N[C@H]1[C@H]([C@H](O)[C@H](O)CO)O[C@@](SCCCCCSCCC[Si](CCCSCCCCCS[C@]2(C(=O)O)C[C@H](O)[C@@H](NC(C)=O)[C@H]([C@H](O)[C@H](O)CO)O2)(CCCSCCCCCS[C@]2(C(=O)O)C[C@H](O)[C@@H](NC(C)=O)[C@H]([C@H](O)[C@H](O)CO)O2)CCC[Si](CCC[Si](CCCSCCCCCS[C@]2(C(=O)O)C[C@H](O)[C@@H](NC(C)=O)[C@H]([C@H](O)[C@H](O)CO)O2)(CCCSCCCCCS[C@]2(C(=O)O)C[C@H](O)[C@@H](NC(C)=O)[C@H]([C@H](O)[C@H](O)CO)O2)CCCSCCCCCS[C@]2(C(=O)O)C[C@H](O)[C@@H](NC(C)=O)[C@H]([C@H](O)[C@H](O)CO)O2)(CCC[Si](CCCSCCCCCS[C@]2(C(=O)O)C[C@H](O)[C@@H](NC(C)=O)[C@H]([C@H](O)[C@H](O)CO)O2)(CCCSCCCCCS[C@]2(C(=O)O)C[C@H](O)[C@@H](NC(C)=O)[C@H]([C@H](O)[C@H](O)CO)O2)CCCSCCCCCS[C@]2(C(=O)O)C[C@H](O)[C@@H](NC(C)=O)[C@H]([C@H](O)[C@H](O)CO)O2)CCC[Si](CCCSCCCCCS[C@]2(C(=O)O)C[C@H](O)[C@@H](NC(C)=O)[C@H]([C@H](O)[C@H](O)CO)O2)(CCCSCCCCCS[C@]2(C(=O)O)C[C@H](O)[C@@H](NC(C)=O)[C@H]([C@H](O)[C@H](O)CO)O2)CCCSCCCCCS[C@]2(C(=O)O)C[C@H](O)[C@@H](NC(C)=O)[C@H]([C@H](O)[C@H](O)CO)O2)(C(=O)O)C[C@@H]1O`, for which the IC50 against Neuraminidase came to 5 mM; in test [1] it was 7 mM.
Taken in the same sequence, the figures for `CC(=O)N[C@H]1[C@H]([C@H](O)[C@H](O)CO)O[C@@](SCCCCCSCCCOCCC[Si](CCCOCCCSCCCCCS[C@]2(C(=O)O)C[C@H](O)[C@@H](NC(C)=O)[C@H]([C@H](O)[C@H](O)CO)O2)(CCCOCCCSCCCCCS[C@]2(C(=O)O)C[C@H](O)[C@@H](NC(C)=O)[C@H]([C@H](O)[C@H](O)CO)O2)CCC[Si](CCC[Si](CCCOCCCSCCCCCS[C@]2(C(=O)O)C[C@H](O)[C@@H](NC(C)=O)[C@H]([C@H](O)[C@H](O)CO)O2)(CCCOCCCSCCCCCS[C@]2(C(=O)O)C[C@H](O)[C@@H](NC(C)=O)[C@H]([C@H](O)[C@H](O)CO)O2)CCCOCCCSCCCCCS[C@]2(C(=O)O)C[C@H](O)[C@@H](NC(C)=O)[C@H]([C@H](O)[C@H](O)CO)O2)(CCC[Si](CCCOCCCSCCCCCS[C@]2(C(=O)O)C[C@H](O)[C@@H](NC(C)=O)[C@H]([C@H](O)[C@H](O)CO)O2)(CCCOCCCSCCCCCS[C@]2(C(=O)O)C[C@H](O)[C@@H](NC(C)=O)[C@H]([C@H](O)[C@H](O)CO)O2)CCCOCCCSCCCCCS[C@]2(C(=O)O)C[C@H](O)[C@@H](NC(C)=O)[C@H]([C@H](O)[C@H](O)CO)O2)CCC[Si](CCCOCCCSCCCCCS[C@]2(C(=O)O)C[C@H](O)[C@@H](NC(C)=O)[C@H]([C@H](O)[C@H](O)CO)O2)(CCCOCCCSCCCCCS[C@]2(C(=O)O)C[C@H](O)[C@@H](NC(C)=O)[C@H]([C@H](O)[C@H](O)CO)O2)CCCOCCSCCCCCS[C@]2(C(=O)O)C[C@H](O)[C@@H](NC(C)=O)[C@H]([C@H](O)[C@H](O)CO)O2)(C(=O)O)C[C@@H]1O` were 6.4 mM and 6.5 mM.
In the same order, the values of `CC(=O)N[C@H]1[C@H]([C@H](O)[C@H](O)CO)O[C@@](SCCCCCSCCCCCC(=O)NCCC[Si](CCCNC(=O)CCCCCSCCCCCS[C@]2(C(=O)O)C[C@H](O)[C@@H](NC(C)=O)[C@H]([C@H](O)[C@H](O)CO)O2)(CCCNC(=O)CCCCCSCCCCCS[C@]2(C(=O)O)C[C@H](O)[C@@H](NC(C)=O)[C@H]([C@H](O)[C@H](O)CO)O2)CCCNC(=O)CCCCCSCCCCCS[C@]2(C(=O)O)C[C@H](O)[C@@H](NC(C)=O)[C@H]([C@H](O)[C@H](O)CO)O2)(C(=O)O)C[C@@H]1O` are 4.8 mM and 8.8 mM.
Taken in the same sequence, the figures for `CC(=O)N[C@H]1[C@H]([C@H](O)[C@H](O)CO)O[C@@](SCCCCCSCCCCCC(=O)NCCC[Si](CCCNC(=O)CCCCCSCCCCCS[C@]2(C(=O)O)C[C@H](O)[C@@H](NC(C)=O)[C@H]([C@H](O)[C@H](O)CO)O2)(CCCNC(=O)CCCCCSCCCCCS[C@]2(C(=O)O)C[C@H](O)[C@@H](NC(C)=O)[C@H]([C@H](O)[C@H](O)CO)O2)CCC[Si](C)(C)CCC[Si](CCCNC(=O)CCCCCSCCCCCS[C@]2(C(=O)O)C[C@H](O)[C@@H](NC(C)=O)[C@H]([C@H](O)[C@H](O)CO)O2)(CCCNC(=O)CCCCCSCCCCCS[C@]2(C(=O)O)C[C@H](O)[C@@H](NC(C)=O)[C@H]([C@H](O)[C@H](O)CO)O2)CCCNC(=O)CCCCCSCCCCCS[C@]2(C(=O)O)C[C@H](O)[C@@H](NC(C)=O)[C@H]([C@H](O)[C@H](O)CO)O2)(C(=O)O)C[C@@H]1O` were 2.8 mM and 8.1 mM.
